# UPR CHOP act = activators of apoptotic arm of unfolded protein response (CHOP) | CHO-CHOP luciferase reporter, UPR activation, luminescence; percent of tunicamycin response over DMSO baseline | activation, % at 10 µM | 0.34% of 330,000 active | AID 449763;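 active means at 10 µM dose, activation of 40% or more, normalized to positive control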;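 further: 100% = tunicamycin at 10 µg/mL and 0% = DMSO alone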
#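 measured by = luciferase luminescence | assay system = CHO-CHOP cells, stable luciferase reporter of PERK-eIF2a-CHOP signalling | amount = 500 reporter cells seeded per well | timing = 6 h compound exposure at 37 °C after overnight seeding | controls = positive tunicamycin 10 µg/mL, negative DMSO alone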
# UPR XBP1 act = activators of adaptive arm of unfolded protein response (XBP1); CHO-XBP1 luciferase reporter, IRE1-XBP1 UPR activation, luminescence; percent of tunicamycin response, DMSO as zero; 0.33% of 330,000 active; AID 463104; activation, % at 20 µM;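 active means versus positive control, 20 µM dose yields 30% or more activation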;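 further: 100% = tunicamycin at 10 µg/mL and 0% = DMSO only wells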
#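 Test system: CHO-XBP1 luciferase reporter cells | Buffer or medium: Serum-containing F12 medium, 10% FBS | Schedule: 6 h compound exposure at 37 °C, 5% CO2 | Detection: Steady-Glo luciferase glow luminescence, 10 min after reagent addition | Read-out basis: Activation, % of tunicamycin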
# tim23-1 inh = inhibits growth of tim23-1 mutant yeast. S. cerevisiae tim23-1 growth, BacTiter-Glo luminescence, 24 h. inhibition, % at 20 µM. 1.3% of 330,000 active. AID 463212;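 active means growth inhibition of the mutant yeast at or above 50%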;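 further: temperature-sensitive mutant grown at 25 °C; plate controls were DMSO-treated mutant yeast for no effect and medium wells lacking yeast for full effect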
# TIM10 inh = growth inhibitors of TIM10 yeast strain. S. cerevisiae TIM10 strain growth, BacTiter-Glo luminescence, 24 h. inhibition, % at 10 µM. 1.4% of 330,000 active;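 active means inhibition of 40% or more at the single tested concentration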;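 further: wild-type TIM10 isogenic control strain grown at permissive 25 °C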
# tim10-1 inh = growth inhibitors of tim10-1 mutant yeast; S. cerevisiae tim10-1 ts strain growth, BacTiter-Glo, 24 h; inhibition, % at 20 µM; 2.2% of 330,000 active;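 active means inhibition of at least 40%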;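 further: mutant grown at 25 °C; 0% = DMSO wells with yeast and 100% = wells holding no yeast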
# tim10-1 confirm = confirmation of tim10-1 mutant yeast growth inhibitors | S. cerevisiae tim10-1 ts strain growth, BacTiter-Glo, 24 h | AID 463213 | inhibition, % at 20 µM | 56% of 7,400 active | shares compounds with tim10-1 inh;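 active means inhibition of yeast growth at or above a set limit in either of two repeat tests at 20 µM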;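 further: tim10-1 mutant grown at permissive 25 °C to find synthetic lethal compounds; 0% = DMSO yeast wells and 100% = medium wells without yeast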
# The depositor's hits bear a star; / = no result shown. Rows were chosen to be rich in hits. Some 3.9% of all compounds tested hit in one or more screens of this group.
SMILES,UPR CHOP act,UPR XBP1 act,tim23-1 inh,TIM10 inh,tim10-1 inh,tim10-1 confirm
O=C(Nc1cc(Cl)cc(Cl)c1)C(NCC1CCCO1)c1ccccc1 (configuration not stated),4,-1,36,23,45*,26
COc1ccc2nc(N3CCC(C)CC3)c(C#N)cc2c1,7,4,21,3,46*,9
COC(=O)CSc1nnc(Cc2ccccc2)n1-c1ccc(C)cc1,1,-3,16,19,41*,26
CC(C)(C)c1ccc(NC(=O)CN2C(=O)NC(C)(C3CC3)C2=O)cc1 (configuration not stated),0,1,-18,-3,-6,/
COc1ccccc1C(CCNCc1ccccc1)c1ccc(OC(C)C)cc1 (configuration not stated),0,-6,32,21,41*,31*
CSc1ccccc1C(=O)N1CCN(S(=O)(=O)c2sc(C(=O)O)c(C)c2C(=O)O)CC1,0,2,13,2,2,/
COc1ccc(CCC(=O)N2CCN(S(=O)(=O)c3ccc(C)cc3)CC2)cc1,2,0,16,-3,14,/
Cc1ccc(NC2=C(NCCO)C(=O)c3ccccc3C2=O)cc1,2,1,27,19,43*,12
O=C1c2ccccc2S(=O)(=O)N1CC(O)Cn1ccc2ccccc21 (configuration not stated),1,-2,45,23,42*,20
O=C(N/N=C\c1ccccn1)C1c2ccccc2Oc2ccccc21,-1,-3,24,5,43*,18
NS(=O)(=O)c1ccc(CCNS(=O)(=O)c2cccc3nsnc23)cc1,-1,10,-2,-17,-2,/
N/C(=N\OC(=O)c1ccccc1)c1cccnc1,-2,-2,8,-3,14,/
COc1ccc2c(C)nc(Nc3nc(-c4ccccc4)cc(=O)[nH]3)nc2c1,-7,9,17,-28,36,/
COC(=O)c1ccc(CN(C(=O)N2CCN(C)CC2)S(=O)(=O)c2ccc(C)cc2)cc1,0,0,-11,6,-6,/
CCCC(=O)Nc1ccc(C(=O)N/N=C/c2ccc([N+](=O)[O-])o2)cc1,0,1,21,6,16,/
COc1ccc(C(=O)Nc2ccc(NC(=O)c3ccco3)cc2)cc1,1,-1,13,16,-37,/
O=C(Nc1ccc(Cl)cc1Cl)c1cc2ccccc2o1,5,-1,7,-12,2,/
Cc1ccc(S(=O)(=O)N(C)CC(=O)N2CCN(Cc3ccccc3)CC2)cc1,5,-3,18,29,47*,23
COC(=O)/C=C/C(=O)Nc1cccc(C(F)(F)F)c1,6,-3,41,32,47*,51*
COc1ccc(NC(=O)c2ccccc2F)cc1Cl,1,0,-7,-1,-20,/
CCOC(=O)C1CCN(C(=O)c2ccc3c(c2)NC(=O)/C(=C/c2ccccc2)S3)CC1,-2,-8,38,26,33,/
O=C(COC(=O)c1nn(-c2ccccc2C(F)(F)F)cc1O)c1ccc(OC(F)F)cc1,0,1,10,-5,-1,/
CC1CCN(c2oc(-c3ccc(F)cc3)nc2C#N)CC1,3,0,2,-26,99*,-8
Cc1cc(C)cc(NC(=O)CN2CCCN(S(=O)(=O)c3ccc(Br)s3)CC2)c1,1,-1,31,29,44*,24
CC(Oc1ccc(Cl)cc1Cl)C(=O)Nc1ccc(N2CCN(C)CC2)cc1 (configuration not stated),-1,2,18,9,12,/
SMILES,UPR CHOP act,UPR XBP1 act,tim23-1 inh,TIM10 inh,tim10-1 inh,tim10-1 confirm
O=C(CNS(=O)(=O)c1ccc(Cl)cc1)NC1CCCCC1,-1,1,8,5,-2,/
CC1NC(=S)N(C2CCCCC2)C1=O (configuration not stated),-2,-2,16,6,6,/
CN(C)C(=C(C#N)C#N)N1CCN(c2ccc(Cl)c(Cl)c2)CC1,-1,0,27,8,42*,10
O=C(Nc1ccc(Br)cc1)c1cccc2c1C(=O)N(C1CCCCC1)C2,1,-1,40,-2,55*,9
COc1ccccc1C(=O)NNC(=S)NC(=O)c1cccs1,2,0,9,1,0,/
Cc1nn(-c2ccccc2)c2c1C(O)n1c(nc3ccccc31)S2 (configuration not stated),2,3,38,25,41*,-5
CCOC(=O)Cc1csc(N/N=C/c2ccccc2)n1,-1,1,36,25,41*,20
COc1ccc(C(CNC(=O)c2ccc(-c3nc4ccccc4s3)o2)N2CCCC2)cc1 (configuration not stated),6,0,11,20,14,/
CCN1CCSc2ccc(C(=O)NCc3cccc(Br)c3)cc21,-1,0,46,11,41*,35*
Cc1ccc(S(=O)(=O)N2CCN(c3cc4c(cc3[N+](=O)[O-])n(C)c(=O)n4C)CC2)cc1,3,0,37,26,43*,21
COc1ccc(N2C(=O)CC(Sc3nnc(-c4ccccc4)o3)C2=O)cc1 (configuration not stated),-10,-7,41,39,53*,55*
CCN1C(=O)C(=O)N(CC(=O)N2CCN(c3ccccc3)CC2)C1=O,1,-2,-18,-2,-11,/
c1ccc(C2=Nn3c(nnc3-c3cc(-c4ccccc4)n[nH]3)SC2)cc1,7,26,22,26,19,/
COc1ccc(-n2c(=S)[nH]c3cc(C(=O)NCc4cccnc4)ccc3c2=O)cc1,-2,-1,-1,-16,2,/
S=c1nc[nH]c2c1sc1nc(N3CCOCC3)c3c(c12)CCCC3,-1,7,36,23,43*,19
COc1ccc(Cl)cc1NC(=O)NCc1ccco1,-1,10,23,11,35,/
Cc1ccc(CCNC(=O)c2sc3nc4n(c(=O)c3c2C)CCC4)cc1,5,2,12,-6,18,/
O=C1/C(=C\c2ccc(O)cc2)SC(=S)N1/N=C/c1ccc(O)cc1,1,4,35,24,41*,39*
O=C(Cc1cccc(C(F)(F)F)c1)OCC(=O)N1CCN(S(=O)(=O)c2ccc(Cl)cc2)CC1,-1,-1,18,8,47*,15

# Assay outcomes: PubChem, Sanford-Burnham Center for Chemical Genomics
